Source: article PMC8883152 (Translational Vision Science & Technology, 2022)

Assays:
Format in all cases: in vivo, C57BL/6 mice
[1] = tested on: MMP-2/TIMP-2 and MMP-9/TIMP-1 ratios; details: retinal extracts, normalized to α-tubulin
Method in brief: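 Three mice per group were used (dexamethasone-induced hypertension, 21 days of topical dosing). Retinas were homogenised in RIPA buffer (pH 8.0) and centrifuged at 14,000g for 30 min at 4°C. Protein (10 µg/lane) was run on 10% SDS-PAGE and blotted. Membranes were probed overnight at room temperature for MMP-2, MMP-9, TIMP-1 and TIMP-2. Bands were detected by ECL densitometry and normalised to α-tubulin, and MMP-2/TIMP-2 and MMP-9/TIMP-1 ratios were calculated.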

[2] = tested on: Dex-induced OHT mouse model; assay: Electroretinography; details: day 21, compared with vehicle-treated group
Method in brief: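 Male C57BL/6 mice (11 weeks) received 0.1% dexamethasone eye drops (20 µL/eye) in both eyes three times daily for 2 weeks, continued through dosing. Test compound (0.04% BID), latanoprost (0.005% QD) or both were then given topically for 21 days, doses 5 min apart. ERG was run on both eyes of dark-adapted anaesthetised mice on days 0 and 21. A single white 0.3 log cd·s/m2 flash was used, and b-wave amplitude was measured.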

RGCs = assay: Hematoxylin and eosin staining of retinal sections; details: after 21 days treatment, H&E retinal cross-sections
Method in brief: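 In dexamethasone-induced hypertensive C57BL/6 mice treated topically for 21 days, eyes were enucleated after euthanasia and fixed in 10% formalin for 24 h. They were paraffin-embedded and sectioned. Retinal sections were stained with hematoxylin (0.1% plus 10% ammonium) for 3–5 min, then 1% eosin Y for 1 min. Slides were dehydrated through ethanol and xylene and scanned to assess RGCs.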

[3] = tested on: fibronectin and α-SMA expression in the TM; details: after 21 days treatment
Method in brief: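 Eye sections from dexamethasone-induced hypertensive C57BL/6 mice (21 days of topical dosing) were used. Sections were incubated overnight at room temperature with fibronectin and α-SMA antibodies (1:200) and washed in 0.1 M PBST. Fluorescent secondary antibodies (1:500) were applied for 1 h. Sections were DAPI-counterstained and imaged by fluorescence microscopy focused on the trabecular meshwork.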

[4] = tested on: Dex-induced OHT mouse model; assay: IOP in dexamethasone-induced ocular hypertension mouse model; details: HL3501 0.04% BID, latanoprost 0.005% QD, or both
Method in brief: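 IOP was read with a rebound tonometer on days 0, 1, 3, 5, 7, 10, 14, 17 and 21 in male C57BL/6 mice. Ocular hypertension was pre-induced by 0.1% dexamethasone (20 µL/eye, three times daily, 2 weeks; maintained throughout). Drops were test compound 0.04% BID, latanoprost 0.005% QD, or both 5 min apart, for 21 days. Groups had 8–10 mice. Basal IOP was taken before dexamethasone.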

CC(C)OC(=O)CCC/C=C\C[C@@H]1[C@@H](CC[C@@H](O)CCc2ccccc2)[C@H](O)C[C@@H]1O [Latanoprost, latanoprost]
MMP-2/TIMP-2 ratio (in words) [1]: increased | MMP-9/TIMP-1 ratio (in words) [1]: increased | b-wave values on day 21 (in words) [2]: did not decrease as much | RGC loss (in words) (RGCs): less affected by RGC loss | Fibronectin and α-SMA expression in the TM compared with vehicle (in words) [3]: suppressed | IOP effect over 3 weeks in Dex-induced OHT mouse model (in words) [4]: consistent IOP-lowering effect
